In ChEMBL document CHEMBL4229460, “Design and biological evaluation of novel hybrids of 1, 5-diarylpyrazole and Chrysin for selective COX-2 inhibition” (Bioorg Med Chem, 2018):

How the values were obtained:
[1] = biological target: Prostaglandin G/H synthase 1 (Homo sapiens, UniProt P23219); test: Inhibition of COX1 (unknown origin) using arachidonic acid as substrate pretreated for 10 mins followed by substrate addition and measured after 2 mins by ELISA; assay type: ADME
HeLa [2] = test: Induction of apoptosis in human HeLa cells assessed as late apoptotic cells at 10 uM after 24 hrs by Annexin-V-FITC/propidium iodide staining based flow cytometry (reference value: 1.72%); assay type: functional
Outline: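 HeLa seeded at 2 × 10⁵ cells/well. Dose series was 0, 1.25, 2.5, 5 and 10 μM for 24 h; time course was 5 μM for 12, 24, 36 or 48 h. Trypsinized and washed in ice-cold PBS, then stained in binding buffer with Annexin V-FITC and PI for 10 min in the dark. Flow cytometry scored early (Annexin⁺/PI⁻) and late (Annexin⁺/PI⁺) apoptotic cells.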

Homo sapiens = species on record: Homo sapiens; test: Selectivity index, ratio of IC50 for COX1 (unknown origin) to ratio of IC50 for COX2 (unknown origin)
Outline: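 Enzyme ELISA kit: COX-1 or COX-2 preincubated with compound at 0, 1, 10 or 100 μM for 10 min at 37 °C in 0.1 M Tris-HCl pH 8.0, 5 mM EDTA, 2 mM phenol, 1 μM heme. Started with 100 μM arachidonic acid for 2 min at 37 °C, stopped with 1 M HCl. PGH₂ reduced by stannous chloride; PGF2α read by enzyme immunoassay at 450 nm. Index taken as the ratio of the COX IC50 values.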

HeLa [3] = test: Cell cycle arrest in human HeLa cells assessed as accumulation at G1 phase at 2.5 uM after 24 hrs by propidium iodide staining based flow cytometry (reference value: 55.51%); assay type: functional

Chain of Prostaglandin G/H synthase 1 (P23219 whole entry): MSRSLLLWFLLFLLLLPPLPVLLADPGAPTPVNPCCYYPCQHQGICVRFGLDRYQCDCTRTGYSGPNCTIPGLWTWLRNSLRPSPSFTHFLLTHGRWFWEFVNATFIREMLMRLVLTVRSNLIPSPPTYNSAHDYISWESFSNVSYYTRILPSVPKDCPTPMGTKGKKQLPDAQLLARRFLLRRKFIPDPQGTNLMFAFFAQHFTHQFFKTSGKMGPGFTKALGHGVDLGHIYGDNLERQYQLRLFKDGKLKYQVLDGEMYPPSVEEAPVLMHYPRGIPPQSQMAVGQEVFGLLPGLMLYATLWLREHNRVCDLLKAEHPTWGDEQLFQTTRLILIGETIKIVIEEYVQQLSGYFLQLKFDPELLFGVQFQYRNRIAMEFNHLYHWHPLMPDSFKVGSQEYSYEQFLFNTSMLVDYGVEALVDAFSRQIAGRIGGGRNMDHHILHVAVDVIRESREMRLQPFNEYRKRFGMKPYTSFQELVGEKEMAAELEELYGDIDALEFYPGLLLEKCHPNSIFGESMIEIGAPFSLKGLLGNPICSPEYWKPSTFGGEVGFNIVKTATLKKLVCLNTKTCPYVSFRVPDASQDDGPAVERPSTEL

## COc1ccc(-c2cc(COC(=O)COc3cc(O)c4c(=O)cc(-c5ccccc5)oc4c3)nn2-c2ccc(C)cc2)cc1
[1]
  IC50: 47.5 µM
HeLa [2]
  Activity: 11.5%
Homo sapiens
  Ratio IC50: 206
HeLa [3]
  Activity: 67.88%
